Article PMC5531262 (Messenger (Los Angeles, Calif. : Print), 2016)
Several values for one entry are separate records, joined by “and”; a condition that tells them apart may be missing. Equal entries are not always repeated.

Key:
Type in all cases: biochemical, Lytechinus pictus
[1] = tested on: IP3-induced Ca^2+ release (IP3Rs); experiment: IP3-induced Ca^2+ release in sea urchin egg homogenate
Method in brief: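 Lytechinus pictus egg homogenate (GluIM, pH 7.2, with ATP-regenerating system) diluted 20-fold over 3 h at 17°C to 2.5% v/v. Fluo-3 3 μM final, ex 506/em 526 nm, stirred cuvette. Test compound or DMSO preincubated 2 min, then sub-maximal IP3 chosen from a dose-response curve. Signal calibrated to [Ca2+] with 0.5 mM EGTA then 10 mM CaCl2. Sigmoidal fit; mean ± SEM, n = 4–7.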

[2] = tested on: cADPR-induced Ca^2+ release (RyRs); experiment: cADPR-induced Ca^2+ release in sea urchin egg homogenate
Method in brief: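 Egg homogenate from Lytechinus pictus diluted 20-fold over 3 h at 17°C in GluIM with ATP regeneration; 3 μM Fluo-3 final, calibrated with EGTA/CaCl2. Test compound or DMSO preincubated 2 min before 0.3 μM cADPR (sub-maximal). For the time course, 30 μM test compound was preincubated 10–120 s. cADPR concentration-response was run after 2 min with 30 μM or DMSO. Sigmoidal fits; mean ± SEM, n = 4–9.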

[3] = tested on: caffeine-induced Ca^2+ release (RyRs); experiment: caffeine-induced Ca^2+ release in sea urchin egg homogenate; conditions: 10 mM caffeine
Method in brief: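 Lytechinus pictus egg homogenate loaded with Ca2+ by 20-fold dilution over 3 h at 17°C in GluIM plus ATP-regenerating system; Fluo-3 3 μM final, stirred cuvette, ex 506/em 526 nm. Test compound preincubated 2 min, then 10 mM caffeine. Fluorescence converted to [Ca2+] using 0.5 mM EGTA and 10 mM CaCl2 for Fmin/Fmax. Sigmoidal concentration-response fit; mean ± SEM, n = 4–7.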

In the case of `O=P(O)(O)O[C@@H]1[C@H](O)[C@H](O)[C@@H](OP(=O)(O)O)[C@H](OP(=O)(O)O)[C@H]1O` [IP3, inositol 1,4,5-trisphosphate], the “raw control ∆[Ca^2+] with IP3” value ([1]; sub-maximal IP3, no inhibitor) is reported as 94 ± 1 nM.

In the case of `c1ccc(CN(CCN(Cc2ccccn2)Cc2ccccn2)Cc2ccccn2)nc1` [TPEN, N,N,N’,N’- tetrakis(2-pyridylmethyl)ethylenediamine], the “effect on cADPR-induced Ca^2+ release” value ([2]; preincubation 2 minutes, then 0.3 μM cADPR, magnitude and kinetics) is reported as “inhibited cADPR-induced Ca^2+ release”.

`N=c1c2ncn3c2ncn1[C@@H]1O[C@H](COP(=O)(O)OP(=O)(O)OC[C@H]2O[C@@H]3[C@H](O)[C@@H]2O)[C@@H](O)[C@H]1O` [cADPR] was tested, and the “raw control response ∆[Ca^2+] with cADPR” value ([2]; 0.3 μM cADPR, no inhibitor) was 72 ± 5 nM and 76 ± 4 nM and 72 ± 4 nM and 85 ± 3 nM and 75 ± 4 nM and the EC50 ([2]; read-out: EC50 of cADPR for Ca^2+ release (concentration-response curve), sea urchin egg homogenate, Fig. 2b) was about 250 nM.

With `Cn1c(=O)c2c(ncn2C)n(C)c1=O` [caffeine] the “raw control ∆[Ca^2+] with caffeine” value ([3]; no inhibitor) was 80 ± 5 nM.

For `COc1ccccc1OCCNCC(O)COc1cccc2[nH]c3ccccc3c12` (stereo not drawn) [carvedilol], the “inhibition of cADPR-induced Ca^2+ release (extent)” value ([2]; 0.3 μM cADPR, extent of inhibition at high carvedilol concentration) was over 80%, the “time of preincubation to maximal suppression of cADPR-induced Ca^2+ release” value ([2]; carvedilol 30 μM, no further inhibition at longer incubations) was at most 10 s and the “inhibition of IP3-induced Ca^2+ release (extent)” value ([1]; sub-maximal IP3, preincubation 2 minutes, Fig. 4) was 47%. For the same compound, the “inhibition of caffeine-induced Ca^2+ release (extent)” value ([3]; preincubation 2 minutes) was over 80%.
